Measured values reported in ChEMBL document CHEMBL1129426, “5-Lipoxygenase inhibitors: synthesis and structure-activity relationships of a series of 1-aryl-2H,4H-tetrahydro-1,2,4-triazin-3-ones” (J Med Chem, 1996).
Calls of active or inactive are those of the source. No cut-off for these calls is given here.

What was measured:
[1] = Plasma Cmax in rat (PO dose); type: ADME, organism-based; design: route oral
Procedure, shortened: (§1)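 Rats dosed by oral gavage at 200 µmol/kg. Tail-vein blood drawn at about 1 h intervals; plasma analysed by HPLC. Mean of data from two animals.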

Rattus norvegicus [2] = assay: In vivo inhibition of rat anaphylaxis LTE4 leukotriene formation from peritoneal fluids, 1 hr after an oral dose of 200 uM/kg; type: functional
Procedure, shortened: (§2)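 Rats given 200 µmol/kg orally 1 h before antibody-antigen challenge inducing peritoneal leukotriene biosynthesis; LTE4 in peritoneal fluid measured. Mean of eight rats; percent inhibition versus control group mean; significance by one-way ANOVA with Tukey's multiple comparison.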

[3] = Plasma Tmax in rat (PO dose); type: ADME, organism-based; procedure, shortened: as §1
[4] = molecular target: T1, Polyunsaturated fatty acid 5-lipoxygenase (Rattus norvegicus, UniProt P12527); assay: Inhibition of 5-lipoxygenase catalysis in rat basophilic leukemia (RBL) cells by measuring 5-HETE product formation; type: cell-based, RBL-1
T1 sequence (P12527 whole entry): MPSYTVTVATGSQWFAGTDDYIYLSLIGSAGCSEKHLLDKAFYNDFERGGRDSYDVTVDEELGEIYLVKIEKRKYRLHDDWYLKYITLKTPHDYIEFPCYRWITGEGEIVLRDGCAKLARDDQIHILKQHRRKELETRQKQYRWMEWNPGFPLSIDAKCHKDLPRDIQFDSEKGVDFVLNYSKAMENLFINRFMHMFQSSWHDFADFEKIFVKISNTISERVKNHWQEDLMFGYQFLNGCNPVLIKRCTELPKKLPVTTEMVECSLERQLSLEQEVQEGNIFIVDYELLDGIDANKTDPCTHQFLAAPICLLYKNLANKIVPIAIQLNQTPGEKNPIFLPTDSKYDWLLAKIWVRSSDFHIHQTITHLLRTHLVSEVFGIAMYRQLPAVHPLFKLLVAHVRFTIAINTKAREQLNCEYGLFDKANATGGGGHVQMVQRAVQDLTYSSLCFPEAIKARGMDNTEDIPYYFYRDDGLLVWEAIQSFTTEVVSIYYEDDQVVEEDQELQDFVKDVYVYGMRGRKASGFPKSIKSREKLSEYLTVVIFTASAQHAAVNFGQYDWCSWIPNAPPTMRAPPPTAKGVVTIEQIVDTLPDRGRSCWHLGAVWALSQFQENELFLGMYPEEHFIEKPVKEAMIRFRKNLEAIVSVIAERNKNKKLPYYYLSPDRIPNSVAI
Procedure, shortened: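 Crude 20000g supernatant from sonicated rat basophilic leukemia cells used as 5-LO source; 5-HETE product formation measured.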

[5] = molecular target: T2, Polyunsaturated fatty acid 5-lipoxygenase (Homo sapiens, UniProt P09917); assay: In vitro 5-lipoxygenase inhibitory activity against calcium ionophore (A23187) induced LTB4 formation in human whole blood.
T2 sequence (P09917 whole entry): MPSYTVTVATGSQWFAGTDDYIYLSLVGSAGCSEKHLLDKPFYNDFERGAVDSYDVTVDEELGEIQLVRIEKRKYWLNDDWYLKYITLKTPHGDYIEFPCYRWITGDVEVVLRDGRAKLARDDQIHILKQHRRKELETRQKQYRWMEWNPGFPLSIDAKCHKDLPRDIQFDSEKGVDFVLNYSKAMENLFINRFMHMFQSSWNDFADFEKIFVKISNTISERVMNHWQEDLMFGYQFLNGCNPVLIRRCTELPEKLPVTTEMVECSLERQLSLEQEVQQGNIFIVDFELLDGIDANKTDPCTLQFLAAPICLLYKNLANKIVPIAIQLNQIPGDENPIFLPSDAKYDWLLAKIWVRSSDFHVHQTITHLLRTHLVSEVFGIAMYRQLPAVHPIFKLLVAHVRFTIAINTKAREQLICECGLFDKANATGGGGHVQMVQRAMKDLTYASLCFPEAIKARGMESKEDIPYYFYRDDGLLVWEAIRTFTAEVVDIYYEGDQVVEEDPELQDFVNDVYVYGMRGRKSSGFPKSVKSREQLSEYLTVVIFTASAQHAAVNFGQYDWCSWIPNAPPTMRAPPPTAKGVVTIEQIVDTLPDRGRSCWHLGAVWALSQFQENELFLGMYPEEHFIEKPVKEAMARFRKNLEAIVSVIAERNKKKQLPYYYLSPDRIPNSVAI

Rattus norvegicus [6] = assay: In vivo inhibition of rat anaphylaxis leukotriene formation from peritoneal fluids, 1 hr after an oral dose of 200 uM/Kg; type: functional; procedure, shortened: as §2
Rattus norvegicus [7] = assay: In vivo inhibition of rat anaphylaxis leukotriene formation from peritoneal fluids, 1 hr after an oral dose of 200 uM/Kg; Not significant; type: functional, organism-based; procedure, shortened: as §2

Row | SMILES | Cmax [1] | Inhibition (Rattus norvegicus [2]) | Tmax [3] | IC50 [4] | IC50 [5] | ED50 (Rattus norvegicus [6]) | ED50 (Rattus norvegicus [7])
1 | Cc1cc(C)cc(N2CCNC(=O)N2)c1 | 20 µM | 46% | 4 h |  |  |  | 
2 | O=C1NCCN(c2cccc(Cl)n2)N1 | 122 µM |  | 2 h | 5.6 µM | 4.8 µM | 16 mg/kg | 
3 | O=C1NCCN(c2cccc(F)c2)N1 | 108 µM | 38% | 1 h |  |  |  | 
4 | O=C1NCCN(c2cccc(Br)c2)N1 | 35 µM | 46% | 4.2 h |  |  |  | 
5 | O=C1NCCN(c2cccc([N+](=O)[O-])c2)N1 | 62 µM |  | 2 h | 49 µM |  |  | 
6 | CC(C)C1CN(c2ccccc2)NC(=O)N1 (configuration not stated) | 48 µM |  | 2 h | 6.8 µM | 20 µM | 59 mg/kg | 
7 | O=C1NCCN(c2cnc3ccccc3c2)N1 | 58 µM |  | 1 h | 32 µM |  |  | 
8 | CON1C(=O)NN(c2ccccc2)CC1C (configuration not stated) |  |  |  | 22 µM |  |  | 
9 | CC1CN(c2ccccc2)NC(=O)N1 (configuration not stated) | 141 µM |  | 2 h | 11 µM | 5.8 µM | 13 mg/kg | 
10 | CC1CN(c2cccc(Cl)c2)NC(=O)N1 (configuration not stated) | 31 µM | 40% | 4 h | 2.7 µM | 2.7 µM |  | 
11 | O=C1NCCN(c2cccc(Br)n2)N1 | 79 µM |  | 1 h | 3.5 µM | 4.6 µM | 41 mg/kg | 
12 | COc1cccc(N2CCNC(=O)N2)n1 | 101 µM | 26% | 1 h | 9.5 µM | 3.5 µM |  | 
13 | CC1CN(c2cccc(Br)c2)NC(=O)N1 (configuration not stated) | 26 µM | 54% | 7.2 h | 2.6 µM | 5.2 µM |  | 
14 | CC1CN(c2ccccc2)NC(=O)N1O (configuration not stated) |  |  |  | 6 µM | 13 µM |  | 
15 | COc1cccc(N2CCNC(=O)N2)c1 | 72 µM | 44% | 1.2 h | 47 µM |  |  | 
16 | O=C1NC(Oc2ccc(F)cc2)CN(c2ccccc2)N1 (configuration not stated) |  |  |  |  | 2.6 µM |  | inactive
17 | Cc1ccc(N2CCNC(=O)N2)cc1 | 105 µM |  | 1.1 h | 300 µM |  |  | 
18 | O=C1NCCN(c2cccc(Cl)c2)N1 | 59 µM |  | 2 h | 5.3 µM | 2.1 µM | 18 mg/kg | 
19 | Cc1cccc(N2CC(C)NC(=O)N2)c1 (configuration not stated) | 44 µM | 43% | 2.2 h | 1.3 µM |  |  | 
20 | Cc1cccc(N2CC(C)N(O)C(=O)N2)c1 (configuration not stated) |  |  |  | 8.4 µM | 4.8 µM |  | 

Row | SMILES | Cmax [1] | Inhibition (Rattus norvegicus [2]) | Tmax [3] | IC50 [4] | IC50 [5] | ED50 (Rattus norvegicus [6]) | ED50 (Rattus norvegicus [7])
21 | Cc1cccc(N2CCNC(=O)N2)n1 | 99 µM |  | 1 h | 5.5 µM | 7.9 µM | 17 mg/kg | 
22 | CC1CN(c2cccc(F)n2)NC(=O)N1 (configuration not stated) |  |  |  | 6.6 µM | 6 µM |  | 
23 | O=C1NCCN(c2cccc(-c3ccccn3)c2)N1 |  |  |  | 30 µM |  |  | 
24 | O=C1NCCN(c2cccc(-c3ccsc3)c2)N1 | 2 µM |  | 1 h | 4.9 µM | 5.3 µM |  | 
25 | O=C1NCCN(c2cccnc2)N1 |  |  |  | 32 µM |  |  | 
26 | CCc1cccc(N2CCNC(=O)N2)c1 | 32 µM |  | 1.1 h |  |  | 24 mg/kg | 
27 | CC1(C)CN(c2ccccc2)NC(=O)N1 | 20 µM |  | 2.2 h | 6.8 µM |  |  | inactive
28 | O=C1NCCN(c2cccc(C(F)(F)F)c2)N1 | 24 µM | 40% | 4.1 h |  |  |  | 
29 | O=C1NCCN(c2ccccn2)N1 | 184 µM |  | 1 h |  | 8.6 µM | 8 mg/kg | 
30 | Cc1ccccc1N1CCNC(=O)N1 | 78 µM |  | 2.1 h | 386 µM |  |  | inactive
31 | CCC1CN(c2ccccc2)NC(=O)N1 (configuration not stated) | 59 µM |  | 1.2 h |  | 3.8 µM | 24 mg/kg | 
32 | O=C1NC(Oc2ccccc2)CN(c2ccccc2)N1 (configuration not stated) |  |  |  |  | 2.6 µM |  | inactive
33 | Cc1cccc(N2CCNC(=O)N2)c1 | 98 µM |  | 1.1 h |  | 2 µM | 18 mg/kg | 
34 | O=C1NCCN(c2cccc(-c3cccs3)n2)N1 |  |  |  | 8.2 µM | 37 µM |  | 
35 | O=C1NCCN(c2cccc(O)c2)N1 |  |  |  | 32 µM |  |  | 
36 | O=C1NCCN(c2cccc(F)n2)N1 |  |  |  | 9.1 µM | 3 µM |  | 
37 | CN1CCN(c2ccccc2)NC1=O |  |  |  | 32 µM |  |  | 
38 | Cc1cccc(N2CC(C)NC(=O)N2)n1 (configuration not stated) | 125 µM |  | 1 h | 3.8 µM | 1.7 µM |  | 
39 | CC1CN(c2cccc(-c3cccs3)c2)NC(=O)N1 (configuration not stated) | 1 µM |  | 4 h | 2.8 µM | 5.5 µM |  | 
40 | CC1CN(c2cccc(Cl)c2)NC(=O)N1O (configuration not stated) |  |  |  |  | 3.6 µM |  | 

Row | SMILES | Cmax [1] | Inhibition (Rattus norvegicus [2]) | Tmax [3] | IC50 [4] | IC50 [5] | ED50 (Rattus norvegicus [6]) | ED50 (Rattus norvegicus [7])
41 | Nc1cccc(N2CCNC(=O)N2)c1 | 95 µM |  | 1.1 h | 178 µM |  |  | 
42 | O=C1NCCN(c2cccc(OCc3ccccc3)c2)N1 | 2.5 µM | 14% | 1 h | 1.1 µM | 0.2 µM |  | 
43 | CC1CN(c2cccc(Br)n2)NC(=O)N1 (configuration not stated) | 21 µM | 57% | 2 h |  | 3.1 µM |  | 
44 | CC1CN(c2cccc(-c3ccco3)c2)NC(=O)N1 (configuration not stated) | 7 µM |  | 1 h | 4.8 µM | 8.4 µM |  | inactive
45 | O=C1NN(c2ccccc2)CCN1Cc1ccccc1 |  |  |  | 8.3 µM |  |  | 
46 | O=C1NCCN(c2nc3ccccc3o2)N1 |  |  |  | 32 µM |  |  | 
47 | O=C1NCCN(c2cccc(-c3ccccn3)n2)N1 |  |  |  | 6 µM | > 50 µM |  | 
48 | COc1cccc(N2CC(C)NC(=O)N2)n1 (configuration not stated) | 85 µM |  | 1 h | 5.5 µM | 7.1 µM |  | 
49 | COCCOCC1CN(c2ccccc2)NC(=O)N1 (configuration not stated) |  |  |  | 14 µM | 24 µM |  | 
50 | O=C1NCCN(c2cccc(-c3ccncc3)c2)N1 |  |  |  | 30 µM |  |  | 
51 | CCCCC1CN(c2ccccc2)NC(=O)N1 (configuration not stated) | 8 µM | 42% | 1 h | 1.5 µM |  |  | 
52 | CCN1CCN(c2ccccc2)NC1=O |  |  |  | 32 µM |  |  | 
53 | O=C1NCCN(c2nc3ccccc3s2)N1 | 123 µM |  | 2 h | 32 µM |  |  | 
54 | O=C1NCCN(c2cc(F)cc(F)c2)N1 | 64 µM | 59% | 2 h | 8.9 µM | 4.6 µM |  | 
55 | O=C1NCCN(c2cccc(-c3cccs3)c2)N1 | 3 µM |  | 1 h | 2.1 µM | 8.8 µM |  | 
56 | O=C1NCCN(c2ccnc3cc(Cl)ccc23)N1 | 85 µM |  | 4 h | 32 µM |  |  | 
57 | CC1CN(c2cccc(F)c2)NC(=O)N1 (configuration not stated) | 70.2 µM | 60% | 7.2 h | 6.3 µM | 1.8 µM |  | 
58 | CC1CN(c2cccc(Cl)n2)NC(=O)N1 (configuration not stated) | 48 µM |  | 2 h | 3.5 µM | 1.6 µM |  | inactive
59 | O=C1NCCN(c2ccncc2)N1 |  |  |  | 32 µM |  |  | 
60 | CSc1cccc(N2CCNC(=O)N2)c1 | 26 µM | 73% | 1 h |  | 2.2 µM |  | 
